Article PMC5759846 (Infection and Drug Resistance, 2018)

Key:
[1] = introduction; ref [15]–[17]; cited from earlier work
[2] = introduction; ref [15]–[17]; cited from earlier work; remark: listed apart in the source
[3] = Serum teicoplanin trough concentration; assay type: in vivo, Chinese patients; settings: day 4
Outline: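 Day-4 serum (2–3 mL, additive-free tubes, spun 3,500 rpm 10 min) drawn 30 min before maintenance dose; trough measured by HPLC. Cure or failure judged days 5–7 after last dose from symptoms, laboratory and bacteriological findings. Target 15–30 mg/L; mean ± SD.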

[4] = Group B, n=30, loading 400 mg q12h x3, maintenance 400 mg/day
[5] = Group C, n=17, loading 400 mg q12h x2, maintenance 200 mg/day
[6] = Group D, n=30, loading 400 mg q12h x1-3, maintenance 200 mg/day

Which results are given for teicoplanin?
elimination half-life [1]: 30 to 180 h; plasma protein-binding rate [2]: over 90%; Mean teicoplanin Cmin for a failure ([3]; 38 patients with failed response, all groups, mean ± SD, SD): 10010 ± 2370 ng/mL; Mean teicoplanin Cmin for a successful response ([3]; 75 patients with clinical cure, all groups, mean ± SD, SD): 18920 ± 5120 ng/mL; Proportion of patients achieving target range Cmin 15–30 mg/L [3, 4]: 66.67%; Proportion of patients with Cmin 10–30 mg/L [3, 4]: 86.67%; Proportion of patients achieving target range Cmin 15–30 mg/L [3, 5]: 70.59%; Proportion of patients with Cmin 10–30 mg/L [3, 5]: 88.23%; Proportion of patients achieving target range Cmin 15–30 mg/L [3, 6]: 23.33%; Proportion of patients with Cmin 10–30 mg/L [3, 6]: 70%
